Measured values: ChEMBL document CHEMBL1681732, “Synthesis and SAR of sulfoxide substituted carboxyquinolines as NK3 receptor antagonists” (Bioorg Med Chem Lett, 2011)
Values after ≈ are worked out from the molar mass of the structure shown.

What was measured:
Neuromedin-K receptor = target: T1, Neuromedin-K receptor (Homo sapiens, UniProt P29371); experiment: Antagonist activity at human NK3 receptor expressed in CHO cells assessed as inhibition of senktide-induced calcium flux by FLIPR assay; format: functional, cell-based
T1 sequence (P29371 whole entry): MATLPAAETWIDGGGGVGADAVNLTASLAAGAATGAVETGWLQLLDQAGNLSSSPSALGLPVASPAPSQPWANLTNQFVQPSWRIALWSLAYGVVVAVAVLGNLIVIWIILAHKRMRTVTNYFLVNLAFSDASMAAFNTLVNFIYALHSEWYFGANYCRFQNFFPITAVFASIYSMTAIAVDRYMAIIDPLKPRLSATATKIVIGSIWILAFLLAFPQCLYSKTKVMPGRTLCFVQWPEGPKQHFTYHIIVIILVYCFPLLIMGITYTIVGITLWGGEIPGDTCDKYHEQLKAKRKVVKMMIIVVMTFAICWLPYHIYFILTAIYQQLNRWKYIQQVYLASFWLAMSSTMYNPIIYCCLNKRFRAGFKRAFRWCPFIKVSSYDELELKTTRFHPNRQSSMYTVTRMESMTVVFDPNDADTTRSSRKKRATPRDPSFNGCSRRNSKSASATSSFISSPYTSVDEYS
Method in brief: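 FLIPR functional assay in CHO cells stably expressing human recombinant NK3 receptor. EC50 given as mean ± SEM (n ≥ 2), or as a single value where n = 1. Tested as 1:1 diastereomer mixtures unless marked as a single isomer.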

[1] = Equilibrium solubility of the compound; format: physicochemical
[2] = Intrinsic clearance in human liver microsomes assessed per mg of protein; format: ADME, Microsome
[3] = Lipophilicity, log D of the compound; format: physicochemical; conditions: octanol/water
[4] = target: Voltage-gated inwardly rectifying potassium channel KCNH2 (Homo sapiens, UniProt Q12809); experiment: Inhibition of human ERG
Chain of Voltage-gated inwardly rectifying potassium channel KCNH2 (Q12809 whole entry): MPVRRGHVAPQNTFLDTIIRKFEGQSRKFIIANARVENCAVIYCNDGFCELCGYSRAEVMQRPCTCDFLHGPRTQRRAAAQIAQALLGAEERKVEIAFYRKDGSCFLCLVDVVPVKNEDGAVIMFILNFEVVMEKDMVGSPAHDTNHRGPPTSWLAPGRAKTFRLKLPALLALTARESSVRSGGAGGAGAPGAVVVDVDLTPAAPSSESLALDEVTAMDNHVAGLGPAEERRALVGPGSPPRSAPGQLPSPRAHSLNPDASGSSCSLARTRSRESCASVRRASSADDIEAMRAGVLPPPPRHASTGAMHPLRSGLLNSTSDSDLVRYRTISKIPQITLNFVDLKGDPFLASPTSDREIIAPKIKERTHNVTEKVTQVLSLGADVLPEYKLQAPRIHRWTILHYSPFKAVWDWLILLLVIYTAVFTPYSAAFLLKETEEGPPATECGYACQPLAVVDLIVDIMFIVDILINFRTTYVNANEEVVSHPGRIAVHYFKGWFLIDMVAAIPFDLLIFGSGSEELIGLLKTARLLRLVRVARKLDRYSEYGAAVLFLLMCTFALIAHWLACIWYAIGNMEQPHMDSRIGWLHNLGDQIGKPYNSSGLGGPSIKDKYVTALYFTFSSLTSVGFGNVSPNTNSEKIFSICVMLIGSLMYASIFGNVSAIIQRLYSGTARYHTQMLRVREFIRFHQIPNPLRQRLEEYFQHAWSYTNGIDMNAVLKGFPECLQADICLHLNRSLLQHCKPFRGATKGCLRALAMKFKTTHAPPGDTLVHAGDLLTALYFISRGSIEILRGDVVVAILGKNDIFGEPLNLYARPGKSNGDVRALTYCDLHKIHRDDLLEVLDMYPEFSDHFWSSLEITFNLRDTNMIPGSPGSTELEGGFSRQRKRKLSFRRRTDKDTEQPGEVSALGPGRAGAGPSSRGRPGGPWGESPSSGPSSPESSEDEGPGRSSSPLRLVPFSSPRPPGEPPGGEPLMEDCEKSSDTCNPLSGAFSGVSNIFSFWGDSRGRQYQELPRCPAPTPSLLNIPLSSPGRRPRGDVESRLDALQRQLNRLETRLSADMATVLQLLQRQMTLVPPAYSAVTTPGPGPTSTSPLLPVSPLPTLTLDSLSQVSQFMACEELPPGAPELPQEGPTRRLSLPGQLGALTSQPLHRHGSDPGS

MDR1 [5] = experiment: (§1) Efflux ratio of permeability in MDCK cells expressing human MDR1; format: ADME, cell-based, Canis lupus familiaris; conditions: dog, MDCK-MDR1
Method in brief: (§2)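 Permeability measured in MDCK cells expressing human MDR1. Papp is expressed in 10^-6 cm/s and reported together with the efflux ratio.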

MDR1 [6] = experiment: (§3) Apparent permeability across MDCK cells expressing human MDR1; format: ADME, cell-based, Canis lupus familiaris; conditions: dog, MDCK-MDR1; method in brief: as §2
Gerbillinae = experiment: Reversal of senktide-induced locomotor activity in ip dosed gerbil; format: functional
[7] = Selectivity ratio of EC50 for human NK3 receptor to EC50 for NK1 receptor
[8] = Clearance in rat plasma; format: ADME, organism-based
[9] = Selectivity ratio of EC50 for human NK3 receptor to EC50 for NK2 receptor
[10] = Ratio of drug level in brain to plasma in rat at 3 umol/kg, iv after 1 hr; format: ADME, organism-based; conditions: brain and plasma, read-out: BPR
Method in brief: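 Rat dosed iv at 3 µmol/kg. Total brain and plasma levels taken 1 h post dose, and their ratio reported.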

[11] = Half life in rat; format: ADME, organism-based; conditions: in vivo
[12] = Oral bioavailability in rat; format: ADME, organism-based; conditions: in vivo
[13] = Half life in dog; format: ADME, organism-based, Canis lupus familiaris; conditions: in vivo
[14] = Oral bioavailability in dog; format: ADME, organism-based, Canis lupus familiaris; conditions: in vivo
[15] = Plasma clearance in dog; format: ADME, organism-based, Canis lupus familiaris
MDCK [16] = experiment: as §1; format: ADME, cell-based, Canis lupus familiaris; conditions: dog, mdck; method in brief: as §2
MDCK [17] = experiment: as §3; format: ADME, cell-based, Canis lupus familiaris; conditions: dog, mdck; method in brief: as §2

Structure (SMILES)	EC50 (Neuromedin-K receptor)	solubility thermodynamic [1]	other results
CC[C@H](NC(=O)c1c([S+](C)[O-])c(-c2ccccc2)nc2cc(F)ccc12)c1ccccc1 (mixture of isomers)	13 nM	58 µM	–
CC[C@H](NC(=O)c1c(SC)c(-c2ccccc2)nc2ccccc12)c1ccccc1 (mixture of isomers)	36 nM	< 1 µM	–
CC[C@H](NC(=O)c1c([S+](C)[O-])c(-c2ccccc2)nc2cc(CN(C)C)ccc12)c1ccccc1 (mixture of isomers)	88 nM	460 µM	–
CC[C@H](NC(=O)c1c([S+](C)[O-])c(-c2ccccc2)nc2cc(Cl)ccc12)c1ccccc1 (mixture of isomers)	7.7 nM	34 µM	–
CC[C@H](NC(=O)c1c([S+](C)[O-])c(-c2ccccn2)nc2ccccc12)c1ccccc1 (mixture of isomers)	1120 nM	360 µM	–
CC[C@H](NC(=O)c1c([S+](C)[O-])c(-c2ccccc2)nc2ccccc12)c1cccnc1 (mixture of isomers)	74 nM	350 µM	–
CC[C@H](NC(=O)c1c([S+](C)[O-])c(-c2ccccc2F)nc2ccccc12)c1ccccc1 (mixture of isomers)	81 nM	53 µM	–
CC[C@H](NC(=O)c1c(C[S@@+](C)[O-])c(-c2ccccc2)nc2ccccc12)c1ccccc1	1.8 nM	8 µM (≈ 3.54 µg/mL)	microsomal CLint [2]: 5.2 µL/min/mg; logD [3]: 3.5; INH [4]: > 33 µM; efflux ratio (MDR1 [5]): 2.6; Papp (MDR1 [6]): 10 ×10⁻⁶ cm/s; ED50 (Gerbillinae): 22 µmol/kg
C[S+]([O-])c1c(-c2ccccc2)nc2ccccc2c1C(=O)NC1(c2ccccc2)CC1 (racemic)	16 nM	1.3 µM (≈ 0.555 µg/mL)	–
CC[C@H](NC(=O)c1c(CC[S+](C)[O-])c(-c2ccccc2)nc2ccccc12)c1ccccc1 (mixture of isomers)	3.3 nM	360 µM	efflux ratio (MDR1 [5]): 21; Papp (MDR1 [6]): 1 ×10⁻⁶ cm/s
CC[C@H](NC(=O)c1c([S+](C)[O-])c(-c2ccccc2)nc2cc(Br)ccc12)c1ccccc1 (mixture of isomers)	5.1 nM	15 µM	–
CC[C@H](NC(=O)c1c([S+](C)[O-])c(-c2cccnc2)nc2ccccc12)c1ccccc1 (single isomer, unassigned)	690 nM	470 µM (≈ 202 µg/mL)	–
CC[C@H](NC(=O)c1c(CS(C)(=O)=O)c(-c2ccccc2)nc2ccccc12)c1ccccc1 (mixture of isomers)	2.5 nM	4 µM	efflux ratio (MDR1 [5]): 3.1; Papp (MDR1 [6]): 11 ×10⁻⁶ cm/s
C[S+]([O-])c1c(-c2ccccc2)nc2ccccc2c1C(=O)NC1(c2ccccc2)CCC1 (racemic)	38 nM	4.5 µM (≈ 1.98 µg/mL)	–
CC[C@H](NC(=O)c1c([S+](C)[O-])c(-c2cncs2)nc2ccccc12)c1ccccc1 (mixture of isomers)	220 nM	390 µM	–
CC[C@H](NC(=O)c1c([S+]([O-])CC(=O)N(C)C)c(-c2ccccc2)nc2ccccc12)c1ccccc1 (mixture of isomers)	12 nM	52 µM	–
CC[C@H](NC(=O)c1c([S+](C)[O-])c(-c2cccs2)nc2ccccc12)c1ccccc1 (mixture of isomers)	1.7 nM	47 µM	microsomal CLint [2]: 220 µL/min/mg
CC[C@H](NC(=O)c1c([S+](C)[O-])c(-c2ccccc2)nc2cc(C)ccc12)c1ccccc1 (mixture of isomers)	3.6 nM	160 µM	–
CC[C@H](NC(=O)c1c(S(C)(=O)=O)c(-c2ccccc2)nc2ccccc12)c1ccccc1 (mixture of isomers)	14 nM	36 µM	efflux ratio (MDR1 [5]): 2.6; Papp (MDR1 [6]): 11 ×10⁻⁶ cm/s
C[S+]([O-])c1c(-c2ccccc2)nc2ccccc2c1C(=O)N[C@H](c1ccncc1)C1CC1 (stereo in doubt; 33b)	> 9300 nM	–	solubility [1]: 370 µM (≈ 163 µg/mL)

Structure (SMILES)	EC50 (Neuromedin-K receptor)	solubility thermodynamic [1]	other results
CC[C@H](NC(=O)c1c([S+](C)[O-])c(-c2ccsc2)nc2ccccc12)c1ccccc1 (mixture of isomers)	1.8 nM	–	microsomal CLint [2]: 190 µL/min/mg
CC[C@H](NC(=O)c1c([S+](C)[O-])c(-c2ccccc2)nc2ccccc12)c1ccccc1 (mixture of isomers)	4.9 nM	–	solubility [1]: 230 µM; efflux ratio (MDR1 [5]): 2.7; Papp (MDR1 [6]): 9.4 ×10⁻⁶ cm/s
CC[C@H](NC(=O)c1c([S+](C)[O-])c(-c2ccccc2)nc2c(F)cccc12)c1ccccc1 (mixture of isomers)	8.2 nM	160 µM	–
CC[C@H](NC(=O)c1c([S+](C)[O-])c(-c2cc[nH]n2)nc2ccccc12)c1ccccc1 (mixture of isomers)	2500 nM	420 µM	–
CC[C@H](NC(=O)c1c([S+](C)[O-])c(-c2ccccc2)nc2ccccc12)c1ccccn1 (mixture of isomers; 35b)	> 5200 nM	–	solubility [1]: 460 µM
CC[C@H](NC(=O)c1c([S+](C)[O-])c(-c2ccc(F)cc2)nc2ccccc12)c1ccccc1 (mixture of isomers)	48 nM	88 µM	–
CC[C@H](NC(=O)c1c([S+](C)[O-])c(-c2cscn2)nc2ccccc12)c1ccccc1 (mixture of isomers)	110 nM	41 µM	–
CC[C@H](NC(=O)c1c([S@+](C)[O-])c(-c2ccccc2)nc2ccccc12)c1ccccc1	3.7 nM	270 µM (≈ 116 µg/mL)	Ratio EC50 [7]: > 2700; clearance [8]: 60 mL/min/kg; microsomal CLint [2]: 23 µL/min/mg; Ratio EC50 [9]: 1860; logD [3]: 3; Kp at 1 h [10]: 0.4; INH [4]: > 33 µM; efflux ratio (MDR1 [5]): 1.3; half-life [11]: 3 h; bioavailability [12]: 60%; Papp (MDR1 [6]): 28 ×10⁻⁶ cm/s; Activity (Gerbillinae): Dose-dependent effect; ED50 (Gerbillinae): 0.75 µmol/kg
CC[C@H](NC(=O)c1c([S+](C)[O-])c(-c2ccccc2)nc2cc(N(C)C)ccc12)c1ccccc1 (mixture of isomers)	212 nM	44 µM	–
CC[C@H](NC(=O)c1c([S+](C)[O-])c(-c2ccccc2)nc2c(C)cccc12)c1ccccc1 (mixture of isomers)	1900 nM	16 µM	–
CCOc1ccc2c(C(=O)N[C@@H](CC)c3ccccc3)c([S+](C)[O-])c(-c3ccccc3)nc2c1 (mixture of isomers)	38 nM	69 µM	–
CC[C@H](NC(=O)c1c([S+](C)[O-])c(-c2cccc(F)c2)nc2ccccc12)c1ccccc1 (mixture of isomers)	18 nM	100 µM	–
C[S+]([O-])c1c(-c2ccccc2)nc2ccccc2c1C(=O)N[C@H](c1ccccc1)C1CC1 (mixture of isomers)	15 nM	180 µM	–
CC[C@H](NC(=O)c1c(C[S@+](C)[O-])c(-c2ccccc2)nc2ccccc12)c1ccccc1	5.3 nM	53 µM (≈ 23.5 µg/mL)	half-life [13]: 6.7 h; Ratio EC50 [7]: > 660; bioavailability [14]: 89%; microsomal CLint [2]: 8.4 µL/min/mg; clearance [15]: 2.3 mL/min/kg; Ratio EC50 [9]: 170; logD [3]: 3.5; INH [4]: > 33 µM; efflux ratio (MDR1 [5]): 3.7; Papp (MDR1 [6]): 9.9 ×10⁻⁶ cm/s; ED50 (Gerbillinae): 2 µmol/kg
C[S+]([O-])c1c(-c2ccccc2)nc2ccccc2c1C(=O)N[C@H](c1ccncc1)C1CC1 (mixture of isomers)	> 10000 nM	–	solubility [1]: 99 µM
CC[C@H](NC(=O)c1c([S+]([O-])C(C)C)c(-c2ccccc2)nc2ccccc12)c1ccccc1 (mixture of isomers)	16 nM	83 µM	–
CC[C@H](NC(=O)c1c([S+]([O-])CC)c(-c2ccccc2)nc2ccccc12)c1ccccc1 (mixture of isomers)	6.9 nM	170 µM	–
CC[C@H](NC(=O)c1c([S+](C)[O-])c(-c2ccccc2)nc2ccccc12)c1ccccn1 (mixture of isomers; 35a)	77 nM	420 µM	–
CC[C@H](NC(=O)c1c([S+](C)[O-])c(-c2ccccc2)nc2ccccc12)c1ccccc1 (stereo in doubt; 2b)	240 nM	–	solubility [1]: 44 µM (≈ 18.9 µg/mL); Ratio (MDCK [16]): 2; Papp (MDCK [17]): 17 ×10⁻⁶ cm/s
CC[C@H](NC(=O)c1c(CSC)c(-c2ccccc2)nc2ccccc12)c1ccccc1 (mixture of isomers)	35 nM	2 µM	efflux ratio (MDR1 [5]): 1.1; Papp (MDR1 [6]): 5.9 ×10⁻⁶ cm/s
